The source made the active and inactive calls. No cut-off for these calls is given here.
Experiments:
[1] = target: T1, 3-hydroxy-3-methylglutaryl-coenzyme A reductase (Homo sapiens) (UniProt P04035); assay: Inhibition of HMG-coA reductase in human RPMI-8226 cells assessed as disruption of Rap1a geranylgeranylation at 10 uM after 48 hrs by western blot analysis in presence of 1 mM mevalonate; type: cell-based
T1 sequence (whole entry): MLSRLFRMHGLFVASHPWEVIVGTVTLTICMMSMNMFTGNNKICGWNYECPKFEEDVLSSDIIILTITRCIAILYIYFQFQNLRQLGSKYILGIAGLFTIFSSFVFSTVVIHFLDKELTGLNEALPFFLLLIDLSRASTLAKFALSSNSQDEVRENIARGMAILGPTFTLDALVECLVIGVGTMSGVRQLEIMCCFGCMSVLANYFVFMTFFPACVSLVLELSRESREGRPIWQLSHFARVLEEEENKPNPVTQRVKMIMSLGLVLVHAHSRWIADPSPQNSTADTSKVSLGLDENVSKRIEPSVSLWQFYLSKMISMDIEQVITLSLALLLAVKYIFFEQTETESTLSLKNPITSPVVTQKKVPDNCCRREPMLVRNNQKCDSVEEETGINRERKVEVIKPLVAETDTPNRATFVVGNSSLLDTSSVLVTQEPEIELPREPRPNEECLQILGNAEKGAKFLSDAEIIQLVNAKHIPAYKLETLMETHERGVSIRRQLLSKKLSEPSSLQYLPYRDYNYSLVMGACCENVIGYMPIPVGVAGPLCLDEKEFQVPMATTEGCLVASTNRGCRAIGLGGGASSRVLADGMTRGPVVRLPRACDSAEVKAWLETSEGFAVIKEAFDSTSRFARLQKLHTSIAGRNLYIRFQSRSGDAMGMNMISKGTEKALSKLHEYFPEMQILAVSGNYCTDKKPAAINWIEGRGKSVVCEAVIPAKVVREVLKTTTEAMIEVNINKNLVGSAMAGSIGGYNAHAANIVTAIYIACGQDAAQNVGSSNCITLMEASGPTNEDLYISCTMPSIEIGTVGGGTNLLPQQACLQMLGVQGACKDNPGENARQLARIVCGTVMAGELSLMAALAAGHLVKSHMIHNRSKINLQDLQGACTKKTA
How it was run: (§1)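 RPMI-8226 cells held 48 h with 10 µM inhibitor, with or without isoprenoid add-back (1 mM mevalonate, 10 µM FPP or 10 µM GGPP). RIPA whole-cell lysate immunoblotted with an antibody detecting only unmodified Rap1a, β-tubulin as loading control. Protein equalised by BCA. Two independent experiments.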

[2] = target: T1, 3-hydroxy-3-methylglutaryl-coenzyme A reductase (Homo sapiens); assay: Inhibition of HMG-coA reductase in human RPMI-8226 cells assessed as disruption of Rap1a geranylgeranylation at 10 uM after 48 hrs by western blot analysis; type: cell-based; how it was run: as §1
[3] = target: T1, 3-hydroxy-3-methylglutaryl-coenzyme A reductase (Homo sapiens); assay: Inhibition of HMG-coA reductase in human RPMI-8226 cells assessed as disruption of Rap1a geranylgeranylation at 10 uM after 48 hrs by western blot analysis in presence of 10 uM GGPP; type: cell-based; how it was run: as §1
[4] = target: Protein farnesyltransferase (Homo sapiens, UniProt P49354+P49356); assay: Inhibition of recombinant FTase (unknown origin) assessed as decrease in prenylated fluorescent peptides level using dansyl-GCVLS and FPP as substrate after 1 hr by HPLC-fluorescence detection analysis; type: protein-complex assay
How it was run: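 3 nM recombinant FTase started reaction in pH 7.5 Tris buffer with DTT, 10 mM MgCl2, 10 µM ZnCl2, 0.04% DDM, plus 10 µM FPP and 5 µM dansyl-GCVLS. Run 1 h at 30 °C, stopped with acetonitrile/5% HCl, centrifuged. Prenylated peptide quantified by HPLC-fluorescence. IC50 taken from concentration-response curves.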

[5] = target: T2, Farnesyl pyrophosphate synthase (Homo sapiens) (UniProt P14324); assay: Inhibition of FDPS in human RPMI-8226 cells assessed as disruption of Ras farnesylation after 48 hrs by western blot analysis; type: cell-based
T2 sequence (whole entry): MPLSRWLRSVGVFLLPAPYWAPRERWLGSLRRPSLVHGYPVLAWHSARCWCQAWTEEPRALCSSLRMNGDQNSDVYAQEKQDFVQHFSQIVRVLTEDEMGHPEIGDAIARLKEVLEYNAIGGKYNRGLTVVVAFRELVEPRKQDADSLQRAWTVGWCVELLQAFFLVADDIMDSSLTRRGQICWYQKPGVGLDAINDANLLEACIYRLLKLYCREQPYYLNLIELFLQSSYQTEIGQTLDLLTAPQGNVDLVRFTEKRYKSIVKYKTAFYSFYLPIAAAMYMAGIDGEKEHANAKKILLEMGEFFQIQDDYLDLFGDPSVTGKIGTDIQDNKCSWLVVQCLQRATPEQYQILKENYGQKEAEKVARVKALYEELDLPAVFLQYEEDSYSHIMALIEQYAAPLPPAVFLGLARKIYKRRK

[6] = Inhibition of recombinant GGTase 2 (unknown origin) using recombinant Rab1A and [3H]GGPP as substrate after 20 mins by liquid scintillation counting analysis in presence of recombinant REP-2; parameters: species or system Homo sapiens
How it was run: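 30 nM recombinant GGTase II with 2 µM His-tagged Rab1A (E. coli-expressed, Ni-NTA purified) and 1 µM REP-2 in HEPES buffer with MgCl2, DTT, NP-40. Started with 5 µM [3H]-GGPP, 20 min at 37 °C, ended with HCl/EtOH. Filtered on P-81 paper, washed and scintillation counted. Tested up to 1 mM.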

[7] = target: T3, Geranylgeranyl pyrophosphate synthase (Homo sapiens) (UniProt O95749); conditions: RPMI-8226, 1 uM
T3 sequence (whole entry): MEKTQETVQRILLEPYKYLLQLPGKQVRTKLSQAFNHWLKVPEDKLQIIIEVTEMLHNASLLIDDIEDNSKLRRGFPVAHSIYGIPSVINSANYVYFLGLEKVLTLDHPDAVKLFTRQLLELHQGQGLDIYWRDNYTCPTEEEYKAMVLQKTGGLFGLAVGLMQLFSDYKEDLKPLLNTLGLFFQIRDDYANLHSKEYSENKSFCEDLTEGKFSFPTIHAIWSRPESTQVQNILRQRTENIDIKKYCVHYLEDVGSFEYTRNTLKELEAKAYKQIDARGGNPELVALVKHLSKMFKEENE

[8] = target: T4, Farnesyl pyrophosphate synthase (Homo sapiens, UniProt P14324); assay: Inhibition of recombinant FDPS (unknown origin) assessed as decrease in radiolabeld […] level using GPP and [14C]IPP as substrate treated with enzyme for 10 mins prior to substrate challenge for 30 mins by liquid scintillation counting analysis
T4 sequence (P14324 whole entry): T2 sequence (whole entry)
How it was run: (§2)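 Enzyme (10 nM FDPS or 20 nM GGDPS) preincubated with compound 10 min at room temperature in 50 mM Tris-HCl pH 7.7, 20 mM MgCl2, 5 mM TCEP, 5 µg/mL BSA. Started with 10 µM GPP (FDPS) or 10 µM FPP (GGDPS) plus 10 µM [14C]-IPP; 37 °C, 30 min. Stopped with saturated NaCl, butanol-extracted, counted. IC50 from concentration-response curves.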

[9] = target: T3, Geranylgeranyl pyrophosphate synthase (Homo sapiens); conditions: RPMI-8226, 10 uM
[10] = target: T3, Geranylgeranyl pyrophosphate synthase (Homo sapiens); assay: Inhibition of GGDPS in human RPMI-8226 cells assessed as disruption of Rab6 geranylgeranylation at 10 uM after 48 hrs by western blot analysis; type: cell-based
How it was run: (§3)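 RPMI-8226 human myeloma cells exposed 48 h to test agent. For Rap1a, RIPA whole-cell lysate probed with an antibody recognising only unmodified Rap1a, β-tubulin as loading control. Rab6 read from Triton X-114 aqueous versus detergent fractions, with β-tubulin for aqueous and calnexin for detergent loading. Equal protein by BCA, SDS-PAGE/immunoblot with ECL. Blots representative of two independent experiments.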

[11] = target: Geranylgeranyl transferase type I (Homo sapiens, UniProt P49354+P53609); assay: Inhibition of recombinant GGTase 1 (unknown origin) assessed as decrease in prenylated fluorescent peptides level using dansyl-GCVLS and GGPP as substrate after 1 hr by HPLC-fluorescence detection analysis
How it was run: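 Reaction started by adding 12 nM recombinant GGTase I to pH 7.5 Tris buffer with DTT, 5 mM MgCl2, 50 µM ZnCl2, 10 mM KCl, 0.04% DDM, 10 µM GGPP and 7 µM dansyl-GCVLS. Incubated 1 h at 30 °C, then acid-acetonitrile quench. Prenylated peptide measured by HPLC with fluorescence. IC50 from concentration-response curves.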

[12] = target: T3, Geranylgeranyl pyrophosphate synthase (Homo sapiens); conditions: RPMI-8226, 1 uM; remark: listed apart in the source
[13] = target: T3, Geranylgeranyl pyrophosphate synthase (Homo sapiens); assay: Inhibition of GGDPS in human RPMI-8226 cells assessed as disruption of Rap1a geranylgeranylation at 10 uM after 48 hrs by western blot analysis; type: cell-based; how it was run: as §3
[14] = target: T3, Geranylgeranyl pyrophosphate synthase (Homo sapiens); conditions: RPMI-8226, 1 uM; remark: listed apart in the source
[15] = target: T3, Geranylgeranyl pyrophosphate synthase (Homo sapiens); conditions: RPMI-8226, 10 uM; remark: listed apart in the source
[16] = target: T3, Geranylgeranyl pyrophosphate synthase (Homo sapiens); conditions: RPMI-8226, 10 uM; remark: listed apart in the source
[17] = target: T3, Geranylgeranyl pyrophosphate synthase (Homo sapiens); conditions: RPMI-8226, 10 uM; remark: listed apart in the source
[18] = target: T5, Geranylgeranyl pyrophosphate synthase (Homo sapiens, UniProt O95749); assay: Inhibition of recombinant GGDPS (unknown origin) assessed as decrease in radiolabeld GGPP level using FPP and [14C]IPP as substrate treated with enzyme for 10 mins prior to substrate challenge for 30 mins by liquid scintillation counting analysis; how it was run: as §2
T5 sequence (O95749 whole entry): T3 sequence (whole entry)

SMILES: CC[C@H](C)C(=O)O[C@H]1C[C@@H](C)C=C2C=C[C@H](C)[C@H](CC[C@@H]3C[C@@H](O)CC(=O)O3)[C@H]21
- inhibition [1]: inactive
- inhibition [2]: Active
- inhibition [3]: inactive

SMILES: CC(C)=CCCC(C)=CCn1cc(CC(P(=O)(O)O)P(=O)(O)O)nn1 (mixture of isomers)
- IC50 [4]: 500 µM
- inhibition [5]: inactive
- IC50 [6]: > 1000 µM
- inhibition [7]: Active
- IC50 [8]: 84 µM
- inhibition [9]: Active
- disruption of Rab6 geranylgeranylation (active/not active) [10]: Active
- IC50 [11]: 200 µM
- inhibition [12]: Active
- disruption of Rap1a geranylgeranylation (active/not active) [13]: Active

SMILES: CC(C)=CCC/C(C)=C\Cn1cc(CC(P(=O)(O)O)P(=O)(O)O)nn1
- IC50 [4]: 400 µM
- inhibition [14]: Active
- inhibition [15]: Active
- inhibition [5]: inactive
- inhibition [16]: inactive
- IC50 [6]: > 1000 µM
- inhibition [7]: Active
- IC50 [8]: 79 µM
- inhibition [9]: Active
- disruption of Rab6 geranylgeranylation (active/not active) [10]: Active
- IC50 [11]: 500 µM
- inhibition [17]: Active
- inhibition [12]: Active
- disruption of Rap1a geranylgeranylation (active/not active) [13]: Active

SMILES: CC(C)=CCC/C(C)=C/Cn1cc(CC(P(=O)(O)O)P(=O)(O)O)nn1
- IC50 [4]: > 500 µM
- inhibition [5]: inactive
- IC50 [6]: > 1000 µM
- inhibition [7]: inactive
- IC50 [8]: 57 µM
- inhibition [9]: inactive
- IC50 [11]: 340 µM
- inhibition [12]: inactive
- disruption of Rap1a geranylgeranylation (active/not active) [13]: Active

SMILES: CC(C)=CCC[C@]1(C)O[C@@H]1Cn1cc(CC(P(=O)(O)O)P(=O)(O)O)nn1 (racemic)
- IC50 [4]: 340 µM
- inhibition [5]: inactive
- IC50 [6]: > 1000 µM
- IC50 [8]: 47 µM
- IC50 [18]: 17 µM
- disruption of Rab6 geranylgeranylation (active/not active) [10]: inactive
- IC50 [11]: 300 µM
- disruption of Rap1a geranylgeranylation (active/not active) [13]: inactive

SMILES: CC(C)=CCC[C@@]1(C)O[C@@H]1Cn1cc(CC(P(=O)(O)O)P(=O)(O)O)nn1 (racemic)
- IC50 [4]: 400 µM
- inhibition [5]: inactive
- IC50 [6]: > 1000 µM
- IC50 [8]: 33 µM
- IC50 [18]: 23 µM
- disruption of Rab6 geranylgeranylation (active/not active) [10]: inactive
- IC50 [11]: 500 µM
- disruption of Rap1a geranylgeranylation (active/not active) [13]: inactive

SMILES: CC(C)=CCC/C(C)=C/CC(C/C=C(\C)CCC=C(C)C)(P(=O)(O)O)P(=O)(O)O
- inhibition [5]: inactive
- inhibition [9]: Active
- disruption of Rab6 geranylgeranylation (active/not active) [10]: Active
- disruption of Rap1a geranylgeranylation (active/not active) [13]: Active

Reference: ChEMBL document CHEMBL3259705, “Geranyl and neryl triazole bisphosphonates as inhibitors of geranylgeranyl diphosphate synthase” (Bioorg Med Chem, 2014)
